From ChEMBL document CHEMBL1144182, “Antimicrobial and cytotoxic arylazoenamines. Part III: antiviral activity of selected classes of arylazoenamines” (Bioorg Med Chem, 2008)
≈ marks a conversion by molar mass, not a printed value. Calls of active or inactive are those of the source. How the calls were made is not given here.

Columns and labels:
[1] = system: Candida; assay: Antimicrobial activity against Candida
[2] = Cytotoxicity against mock-infected human MT4 cells assessed as reduction in cell viability after 96 hrs by MTT assay; assay type: cell-based
How it was run: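 Exponentially growing MT-4 cells seeded at 1 × 10^5 cells/mL in RPMI-1640 with 10% FCS, penicillin and streptomycin, with or without serial compound dilutions. Incubated at 37 °C, 5% CO2; viability read by MTT after 96 h. CC50 is the concentration reducing mock-infected cell viability by 50%.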

[3] = Cytotoxicity against mock-infected MDBK cells assessed as reduction in cell viability after 96 hrs by MTT assay; assay type: cell-based, Bos taurus; details: cattle
How it was run: (§1)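 Cytotoxicity run in parallel with the antiviral assays. MDBK seeded at 6 × 10^5 and BHK at 1 × 10^6 cells/mL in maintenance medium with or without serial compound dilutions. Incubated 48–96 h at 37 °C, 5% CO2, then viability read by MTT. CC50 is the concentration reducing mock-infected cell viability by 50%.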

[4] = system: Bovine viral diarrhea virus 1; assay: Antiviral activity against BVDV infected in MDBK cells assessed as protection against virus-induced cytopathogenicity after 4 days by MTT assay; assay type: functional, organism-based; details: Bovine viral diarrhea virus isolates and strains, 96 h
How it was run: (§2)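 MDBK (BVDV) or BHK-21 (YFV) cells were seeded at 3 × 10^4 or 5 × 10^4 cells/well respectively and grown overnight to confluent monolayers at 37 °C in 5% CO2. Monolayers were infected at m.o.i. 0.01 in serum-free medium. After 1 h, MEM Earle's with 1% FCS was added, with or without serial compound dilutions. After 3–4 days at 37 °C, viability was read by MTT. EC50 was taken as 50% protection from virus-induced cytopathogenicity.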

[5] = Cytotoxicity against mock-infected BHK cells assessed as reduction in cell viability after 96 hrs by MTT assay; assay type: cell-based, Mesocricetus auratus; details: hamster; how it was run: as §1
[6] = system: Yellow fever virus; assay: Antiviral activity against YFV infected in BHK21 cells assessed as protection against virus-induced cytopathogenicity after 4 days by MTT assay; assay type: functional, organism-based; details: BHK-21, 96 h; how it was run: as §2
[7] = Cytotoxicity against mock-infected african green monkey Vero76 cells assessed as reduction in cell viability after 96 hrs by MTT assay; assay type: cell-based, Vero; details: chlorocebus sabaeus
[8] = system: Coxsackievirus B2; assay: Antiviral activity against CVB2 infected in Vero76 cells assessed as reduction in virus plaque formation after 4 days by MTT assay; assay type: functional, organism-based; details: Enterovirus B, Vero 76, 96 h
[9] = system: Respiratory syncytial virus; assay: Antiviral activity against RSV infected in Vero76 cells assessed as reduction in virus plaque formation after 4 days by MTT assay; assay type: functional, organism-based; details: human respiratory syncytial virus, Vero 76, 96 h
[10] = system: Poliovirus 1; assay: Antiviral activity against Sb1 virus infected in Vero76 cells assessed as reduction in virus plaque formation after 4 days by MTT assay; assay type: functional, organism-based; details: Enterovirus C, Sabin, Vero 76, 96 h
[11] = system: Human alphaherpesvirus 1; assay: Antiviral activity against HSV1 infected in Vero76 cells assessed as reduction in virus plaque formation after 4 days by MTT assay; assay type: functional, organism-based; details: Human alphaherpesvirus 1, Vero 76, 96 h
[12] = system: Human immunodeficiency virus 1; assay: Antiviral activity against HIV1 infected in MT4 cells assessed as virus-induced cytopathogenicity after 4 days; assay type: functional, organism-based
[13] = system: Vaccinia virus; assay: Antiviral activity against VV infected in Vero76 cells assessed as reduction in virus plaque formation after 4 days by MTT assay; assay type: functional, organism-based; details: Orthopoxvirus vaccinia; Vero 76
[14] = system: Vesicular stomatitis virus; assay: Antiviral activity against VSV infected in Vero76 cells assessed as reduction in virus plaque formation after 4 days by MTT assay; assay type: functional, organism-based; details: Vero 76
[15] = system: Pseudomonas aeruginosa; assay: Antimicrobial activity against Pseudomonas aeruginosa; assay type: functional
[16] = system: Mammalian orthoreovirus 1; assay: Antiviral activity against Reo virus 1 infected in BHK21 cells assessed as protection against virus-induced cytopathogenicity after 4 days by MTT assay; assay type: functional, organism-based; details: Mammalian orthoreovirus 1, BHK-21, 96 h

Row | SMILES | MIC [1] | CC50 at 96 h [2] | CC50 at 96 h [3] | EC50 [4] | CC50 at 96 h [5] | EC50 [6] | CC50 at 96 h [7] | EC50 [8] | EC50 [9] | EC50 [10] | EC50 [11] | Activity [12] | Activity [13] | Activity [14] | MIC [15] | EC50 [16]
1 | Clc1ccc(COC(Cn2ccnc2)c2ccc(Cl)cc2Cl)c(Cl)c1.O=[N+]([O-])O (configuration not stated) [MICONAZOLE NITRATE] | 0.25 µg/mL | – | – | – | – | – | – | – | – | – | – | – | – | – | – | –
2 | CN1CCC/C1=C\N=N\c1ccc(Cl)c(Cl)c1 | – | 39 µM | 90 µM | 16 µM | 23 µM | > 23 µM | 100 µM | > 100 µM | > 100 µM | 53 µM | 40 µM | inactive | inactive | inactive | – | –
3 | FC(F)(F)c1cc(/N=N\C2=C3CCCN3CCC2)ccc1Cl | – | 30 µM | 21 µM | > 21 µM | 51 µM | > 51 µM | 100 µM | 9 µM | > 100 µM | 12 µM | 33 µM | inactive | inactive | inactive | – | –
4 | CCn1cc(C(=O)O)c(=O)c2cc(F)c(N3CCNCC3)cc21 [NORFLOXACIN] | – | – | – | – | – | – | – | – | – | – | – | – | – | – | 4 µg/mL (≈ 12.5 µM) | –
5 | CN1C=C(/N=N/c2ccc(Cl)cc2)CCC1 | – | > 100 µM | 58 µM | > 58 µM | > 100 µM | > 100 µM | 90 µM | 5 µM | 20 µM | 8 µM | – | inactive | inactive | inactive | – | 32 µM
6 | CN1CCC/C1=C\N=N\c1ccc(F)c(C(F)(F)F)c1 | – | 11 µM | > 100 µM | 100 µM | 41 µM | > 41 µM | > 100 µM | 71 µM | > 100 µM | > 100 µM | 60 µM | inactive | inactive | inactive | – | –
7 | C(=C\N1CCN(c2ccccc2)CC1)/N=N/c1ccccc1 | – | 15 µM | 5 µM | > 5 µM | 60 µM | 42 µM | 50 µM | 5 µM | 11 µM | > 50 µM | – | inactive | inactive | inactive | – | –
8 | C(=C\N1CCOCC1)/N=N/c1ccccc1 | – | 7 µM | 28 µM | > 28 µM | > 100 µM | > 100 µM | 30 µM | 7 µM | 15 µM | > 30 µM | – | inactive | inactive | inactive | – | –
9 | CCOC(=O)N1CCN(/C=C/N=N/c2ccccc2)CC1 | – | 17 µM | 13 µM | > 13 µM | > 100 µM | > 100 µM | 30 µM | 12 µM | 4 µM | > 30 µM | – | inactive | inactive | inactive | – | –
10 | Clc1ccc(/N=N\C2=C3CCCCN3CCC2)cc1Cl | – | 35 µM | 30 µM | > 30 µM | 54 µM | > 54 µM | > 100 µM | 38 µM | > 100 µM | > 100 µM | – | inactive | inactive | inactive | – | –
11 | FC(F)(F)c1cc(/N=N\C2=C3CCCCN3CCC2)ccc1Br | – | 34 µM | > 100 µM | 61 µM | > 100 µM | 80 µM | 100 µM | 42 µM | > 100 µM | 25 µM | 25 µM | inactive | inactive | inactive | – | –
12 | CN1C=C(/N=N/c2ccc(Br)cc2)CCC1 | – | 83 µM | > 100 µM | 60 µM | > 100 µM | 100 µM | 100 µM | > 100 µM | 18 µM | > 100 µM | – | inactive | inactive | inactive | – | 76 µM
13 | FC(F)(F)c1cc(/N=N/C=C2\CCCN2Cc2ccccc2)ccc1Cl | – | 20 µM | 14 µM | > 14 µM | 22 µM | > 22 µM | 80 µM | 30 µM | > 80 µM | > 80 µM | – | inactive | inactive | inactive | – | –
14 | Fc1ccc(/N=N\C2=C3CCCCN3CCC2)cc1 | – | 94 µM | 56 µM | > 56 µM | > 100 µM | 100 µM | > 100 µM | 27 µM | > 100 µM | > 100 µM | – | inactive | inactive | inactive | – | 34 µM
15 | Clc1ccc(/N=N\C2=C3CCCCN3CCC2)cc1 | – | 42 µM | 60 µM | > 60 µM | 69 µM | > 69 µM | 80 µM | 19 µM | 25 µM | > 80 µM | – | inactive | inactive | inactive | – | –
16 | CN1C=C(/N=N/c2ccc(Cl)c([N+](=O)[O-])c2)CCC1 | – | 71 µM | 61 µM | > 61 µM | > 100 µM | > 100 µM | > 100 µM | > 100 µM | > 100 µM | > 100 µM | – | inactive | inactive | inactive | – | –
